Laboratory results: ChEMBL document CHEMBL1147853, “Synthesis and anti-HIV studies of 2-adamantyl-substituted thiazolidin-4-ones” (Eur J Med Chem, 2007)
Active and inactive are the calls of the source. The calls are words filed in the database; no cut-off is given here.

Tests used:
[1] = Cytotoxicity against CEM cells; assay type: cell-based; conditions: human, CEM (CCRF-CEM) cells
How it was run: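 CEM cells were plated at 300,000–500,000 cells/mL with an equal volume of compound dilutions and incubated 3 days at 37 °C. Cell number was counted with a Coulter counter.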

[2] = Selectivity index, ratio of CC50 for CEM cells to EC50 for HIV1 infected CEM cells; assay type: functional, CCRF-CEM
[3] = system: Human immunodeficiency virus 2; test: Antiviral activity against HIV2 ROD in CEM cells; assay type: functional, organism-based; conditions: Human immunodeficiency virus 2, ROD, CCRF-CEM
How it was run: (§1)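 CEM cells at 4×10^4 cells/mL infected with virus at ~100 CCID50 per mL of cell suspension, then mixed 1:1 with serial dilutions of compound. After four days, giant cell formation was scored microscopically.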

Influenza A virus = test: Antiviral activity against influenza virus H3N2 in MDCK cells; assay type: functional, organism-based
[4] = system: Human immunodeficiency virus 1; test: Antiviral activity against HIV1 3B in CEM cells; assay type: functional, organism-based; conditions: Human immunodeficiency virus 1, 3B, CCRF-CEM; how it was run: as §1
[5] = target: T1, Human immunodeficiency virus type 1 reverse transcriptase (Human immunodeficiency virus 1, UniProt Q72547); test: Inhibition of HIV1 reverse transcriptase using Poly rA.dT template
How it was run: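 Recombinant HIV-1(IIIB) RT was assayed in 50 mM Tris-HCl pH 7.8 with 5 mM DTT, 300 mM glutathione, 500 µM EDTA, 150 mM KCl, 5 mM MgCl2, BSA and 0.06% Triton X-100. Template/primer was poly(A).oligo(dT) at 0.1 mM with [3H]dTTP at 0.6 µM. Reactions ran 30 min at 37 °C, followed by TCA precipitation and radioactivity counting.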

[6] = target: T1, Human immunodeficiency virus type 1 reverse transcriptase; test: Inhibition of HIV1 reverse transcriptase using Poly rC.dG template
[7] = system: Human immunodeficiency virus 1; test: Antiviral activity against HIV1 3B with reverse transcriptase Leu100Ile mutation; assay type: functional, organism-based; conditions: Human immunodeficiency virus 1, 3B
How it was run: (§2)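 CEM cells at 4×10^4 cells/mL were infected with HIV-1(III_B) strains carrying NNRTI-type RT mutations, at ~100 CCID₅₀ per mL of cell suspension. Infected cells were mixed 1:1 with serial compound dilutions. Giant cell formation was scored microscopically after four days. EC₅₀ is the concentration inhibiting virus-induced cytopathicity by 50%.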

[8] = system: Human immunodeficiency virus 1; test: Antiviral activity against HIV1 3B with reverse transcriptase Tyr181Ile mutation; assay type: functional, organism-based; conditions: Human immunodeficiency virus 1, 3B; how it was run: as §2
[9] = system: Human immunodeficiency virus 1; test: Antiviral activity against HIV1 3B with reverse transcriptase Tyr181His mutation; assay type: functional, organism-based; conditions: Human immunodeficiency virus 1, 3B
[10] = system: Human immunodeficiency virus 1; test: Antiviral activity against HIV1 3B with reverse transcriptase Lys103 Asn mutation; assay type: functional, organism-based; conditions: Human immunodeficiency virus 1, 3B; how it was run: as §2
[11] = system: Human immunodeficiency virus 1; test: Antiviral activity against HIV1 3B with reverse transcriptase Tyr181Cys mutation; assay type: functional, organism-based; conditions: Human immunodeficiency virus 1, 3B; how it was run: as §2

In the case of `Cc1cccnc1N1C(=O)CSC1C12CC3CC(CC(C3)C1)C2` (stereo unspecified), the CC50 [1] is reported as 29 µM, the “Ratio CC50/EC50” value [2] is reported as under 2.5 and the EC50 [3] is reported as over 12 µM. The Activity (Influenza A virus) was “inactive” and the EC50 [4] was over 12 µM.
With `O=C1CSC(C23CC4CC(CC(C4)C2)C3)N1c1ccc(I)cc1` (stereo unspecified) the CC50 [1] was at least 228 µM, the “Ratio CC50/EC50” value [2] was “<=1” and the EC50 [3] was over 45 µM. The Activity (Influenza A virus) was “inactive” and the EC50 [4] was over 228 µM.
With `Cc1cccc(N2C(=O)CSC2C23CC4CC(CC(C4)C2)C3)n1` (stereo unspecified) the IC50 [5] was 43 µM, the CC50 [1] was over 304 µM and the “Ratio CC50/EC50” value [2] was 14. The EC50 [3] was over 304 µM, the IC50 [6] was 40 µM and the Activity (Influenza A virus) was “inactive”. The EC50 [4] was 21 µM.
In the case of `O=C1CSC(C23CC4CC(CC(C4)C2)C3)N1c1ccc(Br)cc1` (stereo unspecified), the CC50 [1] is reported as at least 255 µM, the “Ratio CC50/EC50” value [2] is reported as under 1 and the EC50 [3] is reported as over 255 µM. The Activity (Influenza A virus) was “inactive” and the EC50 [4] was over 255 µM.
In the case of `COc1ccc(N2C(=O)CSC2C23CC4CC(CC(C4)C2)C3)cc1` (stereo unspecified), the CC50 [1] is reported as 74 µM, the “Ratio CC50/EC50” value [2] is reported as under 6 and the EC50 [3] is reported as over 12 µM. For the same molecule, the Activity (Influenza A virus) was “inactive” and the EC50 [4] was over 12 µM.
For `O=C1CSC(C23CC4CC(CC(C4)C2)C3)N1c1ccc(Cl)c(C(F)(F)F)c1` (stereo unspecified), the CC50 [1] was over 240 µM, the “Ratio CC50/EC50” value [2] was under 1 and the EC50 [3] was over 48 µM. The Activity (Influenza A virus) was “inactive” and the EC50 [4] was over 48 µM.
In the case of `N#Cc1ccc(N2C(=O)CSC2C23CC4CC(CC(C4)C2)C3)cc1` (stereo unspecified), the CC50 [1] is reported as at least 295 µM, the “Ratio CC50/EC50” value [2] is reported as “<=1” and the EC50 [3] is reported as over 295 µM. For the same molecule, the Activity (Influenza A virus) was “inactive” and the EC50 [4] was over 295 µM.
In the case of `CN(C)CCN1C(=O)CSC1C12CC3CC(CC(C3)C1)C2` (stereo unspecified), the IC50 [5] is reported as over 648 µM, the CC50 [1] is reported as 125 µM and the “Ratio CC50/EC50” value [2] is reported as 1.9. The EC50 [3] was over 65 µM, the IC50 [6] was over 648 µM and the Activity (Influenza A virus) was “inactive”. It also gave an EC50 [4] of 65 µM.
For `O=C1CSC(C23CC4CC(CC(C4)C2)C3)N1CCN1CCOCC1` (stereo unspecified), the CC50 [1] was 140 µM, the “Ratio CC50/EC50” value [2] was under 3 and the EC50 [3] was over 57.1 µM. The Activity (Influenza A virus) was “inactive” and the EC50 [4] was over 57 µM.
With `Cc1cc(C)nc(N2C(=O)CS[C@@H]2C23CC4CC(CC(C4)C2)C3)c1` the EC50 [7] was 2.3 µM, the EC50 [8] was over 12 µM and the EC50 [9] was over 12 µM. For the same molecule, the IC50 [5] was 20 µM, the EC50 [10] was 1.5 µM and the CC50 [1] was 35 µM. The “Ratio CC50/EC50” value [2] was 198, the EC50 [3] was over 12 µM and the IC50 [6] was 19 µM. The Ki [6] was 12 µM, the Activity (Influenza A virus) was “inactive” and the EC50 [11] was 8.2 µM. It also gave an EC50 [4] of 0.178 µM.
In the case of `O=c1[nH]cnc2c1ncn2[C@H]1CC[C@@H](CO)O1` [DIDANOSINE], the CC50 [1] is reported as over 250 µM, the “Ratio CC50/EC50” value [2] is reported as over 54 and the EC50 [4] is reported as 4.6 µM.
With `Cc1ccnc2c1NC(=O)c1cccnc1N2C1CC1` [NEVIRAPINE] the CC50 [1] was over 50 µM and the EC50 [3] was over 50 µM.
In the case of `CCN(CC)CCN1C(=O)CSC1C12CC3CC(CC(C3)C1)C2` (stereo unspecified), the IC50 [5] is reported as 481 µM, the CC50 [1] is reported as 56 µM and the “Ratio CC50/EC50” value [2] is reported as 7.2. For the same molecule, the EC50 [3] was over 59 µM, the IC50 [6] was 475 µM and the Activity (Influenza A virus) was “inactive”. For the same molecule, the EC50 [4] was 7.7 µM.
For `CN(C)CCCN1C(=O)CSC1C12CC3CC(CC(C3)C1)C2` (stereo unspecified), the IC50 [5] was over 620 µM, the CC50 [1] was 122 µM and the “Ratio CC50/EC50” value [2] was 4. The EC50 [3] was over 62 µM, the IC50 [6] was at least 620 µM and the Activity (Influenza A virus) was “inactive”. The EC50 [4] was 31 µM.
For `CCN(CC)CCCN1C(=O)CSC1C12CC3CC(CC(C3)C1)C2` (stereo unspecified), the IC50 [5] was over 571 µM, the CC50 [1] was 89 µM and the “Ratio CC50/EC50” value [2] was 3.1. The EC50 [3] was over 57 µM, the IC50 [6] was over 571 µM and the Activity (Influenza A virus) was “inactive”. For the same molecule, the EC50 [4] was 28 µM.
With `O=C1CSC(C23CC4CC(CC(C4)C2)C3)N1c1ccc(Cl)cc1` (stereo unspecified) the CC50 [1] was at least 287 µM, the “Ratio CC50/EC50” value [2] was “<=5” and the EC50 [3] was over 57.5 µM. The Activity (Influenza A virus) was “inactive” and the EC50 [4] was over 57 µM.
For `Cc1cc(C)nc(N2C(=O)CS[C@H]2C23CC4CC(CC(C4)C2)C3)c1`, the IC50 [5] was over 584 µM, the CC50 [1] was 44 µM and the “Ratio CC50/EC50” value [2] was 3.8. For the same molecule, the EC50 [3] was over 58 µM, the IC50 [6] was over 584 µM and the Activity (Influenza A virus) was “inactive”. It also gave an EC50 [4] of 12 µM.
In the case of `O=C1CSC(C23CC4CC(CC(C4)C2)C3)N1c1cccnc1` (stereo unspecified), the IC50 [5] is reported as at least 636 µM, the CC50 [1] is reported as 105 µM and the “Ratio CC50/EC50” value [2] is reported as “<=3”. For the same molecule, the EC50 [3] was over 63 µM, the IC50 [6] was at least 636 µM and the Activity (Influenza A virus) was “inactive”. It also gave an EC50 [4] of at least 32 µM.
In the case of `Cc1ccc(N2C(=O)CSC2C23CC4CC(CC(C4)C2)C3)nc1` (stereo unspecified), the CC50 [1] is reported as 59 µM, the “Ratio CC50/EC50” value [2] is reported as under 4.8 and the EC50 [3] is reported as over 12.4 µM. The Activity (Influenza A virus) was “inactive” and the EC50 [4] was over 12 µM.
With `O=C1CSC(C23CC4CC(CC(C4)C2)C3)N1CCN1CCCCC1` (stereo unspecified) the CC50 [1] was 44 µM, the “Ratio CC50/EC50” value [2] was under 4 and the EC50 [3] was over 11 µM. The Activity (Influenza A virus) was “inactive” and the EC50 [4] was over 11 µM.
With `O=C1CSC(C23CC4CC(CC(C4)C2)C3)N1c1ccc(F)cc1` (stereo unspecified) the CC50 [1] was at least 302 µM, the “Ratio CC50/EC50” value [2] was “<=1” and the EC50 [3] was over 302 µM. For the same molecule, the Activity (Influenza A virus) was “inactive” and the EC50 [4] was over 302 µM.
For `Cc1cc(C)nc(N2C(=O)CSC2C23CC4CC(CC(C4)C2)C3)c1` (stereo unspecified), the IC50 [5] was 38 µM, the CC50 [1] was 42 µM and the “Ratio CC50/EC50” value [2] was 120. It also gave an EC50 [3] of over 11.7 µM, an IC50 [6] of 29 µM and an EC50 [4] of 0.35 µM.
For `O=C1CSC(C23CC4CC(CC(C4)C2)C3)N1c1ccncc1` (stereo unspecified), the CC50 [1] was 159 µM, the “Ratio CC50/EC50” value [2] was under 2.5 and the EC50 [3] was over 63 µM. The Activity (Influenza A virus) was “inactive” and the EC50 [4] was over 63 µM.
With `Cc1ccnc(N2C(=O)CSC2C23CC4CC(CC(C4)C2)C3)c1` (stereo unspecified) the IC50 [5] was 88 µM, the CC50 [1] was over 304 µM and the “Ratio CC50/EC50” value [2] was over 54. The EC50 [3] was over 304 µM, the IC50 [6] was 40 µM and the Activity (Influenza A virus) was “inactive”. The EC50 [4] was 5.6 µM.
In the case of `Cc1cc(C)nc(N2C(=O)CSC2C)c1` (stereo unspecified), the IC50 [5] is reported as over 900 µM, the CC50 [1] is reported as over 450 µM and the “Ratio CC50/EC50” value [2] is reported as over 450. It also gave an EC50 [3] of over 450 µM, an IC50 [6] of at least 900 µM and an EC50 [4] of over 450 µM.
For `O=C1CSC(C23CC4CC(CC(C4)C2)C3)N1c1ccccn1` (stereo unspecified), the CC50 [1] was over 318 µM, the “Ratio CC50/EC50” value [2] was under 1 and the EC50 [3] was over 318 µM. The Activity (Influenza A virus) was “inactive” and the EC50 [4] was over 318 µM.
